Assay outcomes as filed in PubChem.
S100A4 MyoIIA – S100A4-myosin IIA interaction inhibition; P26447; S100A4/TAMRA-MyoIIA peptide fluorescence polarization; inhibition, % at 10.7 µM; 360,000 compounds, 0.14% hits;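 active = mean inhibition of at least 70% across replicates, with every replicate also reaching that level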
Target sequence (P26447 whole entry, looked up): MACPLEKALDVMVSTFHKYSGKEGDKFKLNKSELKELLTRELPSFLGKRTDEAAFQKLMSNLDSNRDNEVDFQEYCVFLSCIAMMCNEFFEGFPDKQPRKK
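System – human S100A4 monomer protein, biochemical binding assay · Buffer or medium – Calcium-containing HEPES buffer, pH 7.2 · Timing – 5 min between mix addition and reading · Also added – TAMRA-labelled myosin IIA heavy-chain peptide probe, 5 nM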
DENV2 CPE rescue – inhibitors of DENV2 cytopathic effect. DENV2-infected cells, cytopathic effect rescue, plate reader. CPE inhibition, % at 9.99 µM. 350,000 compounds, 1.7% hits; in the data active = CPE inhibition above about 20%, passing the limit was not always enough; tested in BHK-21 cells;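 also: 0% = median of neutral control wells and 100% = median of positive control wells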
CAL PDZ FP-1 – CAL PDZ (human) peptide binding inhibition; 300,000 compounds, 0.92% hits; Q9HD26; inhibition, % at 24.9 µM; purified CAL PDZ, TMR-peptide fluorescence polarization, 1 h; AID 602252;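 active = mean inhibition of at least 30% with at least half of replicates also reaching 30%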;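 also: 0% = DMSO neutral control and 100% = excess unlabeled competitor peptide PRC23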
SIRT5 inh – inhibitors of human sirtuin-5 desuccinylase | 330,000 compounds, 1.1% hits | AID 652115 | inhibition, % at 15 µM | Q9NXA8 | Purified SirT5, succinyl-peptide AMC, trypsin-coupled fluorescence; in the data active = inhibition above about 15%
Target sequence (Q9NXA8 whole entry, looked up): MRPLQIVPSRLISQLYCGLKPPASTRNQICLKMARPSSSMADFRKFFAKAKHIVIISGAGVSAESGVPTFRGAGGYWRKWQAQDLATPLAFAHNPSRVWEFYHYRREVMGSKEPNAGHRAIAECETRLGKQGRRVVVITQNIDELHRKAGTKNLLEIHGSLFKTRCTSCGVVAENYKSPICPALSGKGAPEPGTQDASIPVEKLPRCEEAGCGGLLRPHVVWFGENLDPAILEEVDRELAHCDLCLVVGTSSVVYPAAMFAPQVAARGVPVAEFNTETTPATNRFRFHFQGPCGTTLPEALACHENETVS
CAL PDZ FP-2 – human CAL PDZ-peptide interaction inhibition; Q9HD26; purified CAL PDZ, TMR-peptide fluorescence polarization, 1 h; inhibition, % at 20 µM; 330,000 compounds, 0.02% hits; AID 504414;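 active = highest replicate inhibition of at least 40%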;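 also: plate controls were DMSO neutral control wells for no effect and unlabeled competitor peptide control wells for full effect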
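Test system: tagged CAL PDZ domain / Buffer or medium: sodium phosphate/NaCl buffer pH 7.4 with TCEP, IgG, Thesit / Reagent: TMR-labelled reporter peptide T*-PRC34 bound in PDZ groove / Compound dosing: single point, 20 µM / Schedule: 1 h incubation at room temperature before polarization reading / Technique: fluorescence polarization (mP) / Benchmarks: unlabelled peptide, DMSO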
ERAP1 HTS inh – blocks human ERAP1 aminopeptidase activity; Q9NZ08; recombinant ERAP1, Leu-AMC fluorescence, 60 min; inhibition, % at 10.7 µM; 340,000 compounds, 0.15% hits; AID 652197;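 active = mean replicate inhibition of at least 30%, or all replicates individually reaching that 30% level; inactive = mean below 30% and not every replicate reaching it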;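 also: 0% = neutral control wells and 100% = L-leucinethiol positive control wells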
* hit, by the source's call; u = inconclusive; x = no result given. Hits are enriched below; roughly 2.9% of the tested compounds scored in any of these assays.

SMILES	S100A4 MyoIIA	DENV2 CPE rescue	CAL PDZ FP-1	SIRT5 inh	CAL PDZ FP-2	ERAP1 HTS inh
CCC(C)(C)NC(=O)C1CCN(c2nc(OC)nc(OC)n2)CC1	-1	-5	34*	-7	1	0
COc1ccc(NC(=O)N[C@H]2CC[C@@H](CCNC(=O)c3cc(Cl)cc(Cl)c3)O[C@@H]2CO)cc1	4	0	x	-1	x	2
Cc1oc2c(c(C)cc3oc(=O)c(CC(=O)N[C@H](C(=O)O)C(C)C)c(C)c32)c1C	-8	-2	-8	-5	-3	35*
C[C@H]1CCCCO[C@H](CN(C)Cc2ccccc2)[C@@H](C)CN([C@@H](C)CO)C(=O)c2cc(NC(=O)Nc3ccc(C(F)(F)F)cc3)ccc2O1	-5	39*	x	-1	x	-2
Nc1nc(C2CCCN2S(=O)(=O)c2ccc(Cl)cc2)cs1 (stereo unspecified)	x	x	46*	x	-3	x
Cc1ccc(NS(=O)(=O)c2ccc(C(=O)NC3CCN(Cc4ccccc4)CC3)cc2)cc1	-3	-5	x	-2	0	2
C[C@@H]1CN([C@@H](C)CO)C(=O)Cc2cc(NC(=O)c3ccncc3)ccc2O[C@H]1CN(C)S(=O)(=O)c1cccs1	-20	24*	x	-3	x	0
CCN(CC(=O)Nc1cc(Cl)ccc1C)C(=O)c1ccc2c(c1)NC(=O)C(C)S2 (stereo unspecified)	-4	50*	-6	0	-1	-2
C[C@@H]1CN([C@@H](C)CO)C(=O)c2cc(NC(=O)Nc3ccccc3)ccc2O[C@@H]1CN(C)S(=O)(=O)c1ccc(F)cc1	-2	-5	x	7	x	-7
COc1ccc(S(=O)(=O)Nc2ccc3c(c2)C(=O)N([C@@H](C)CO)C[C@H](C)[C@@H](CN(C)C(=O)Nc2ccccc2)OCCCC[C@H](C)O3)cc1	x	1	x	x	x	x
Cc1ccccc1Nc1nc(N)nc(CN2C(=O)NC3(CCCCC3C)C2=O)n1 (stereo unspecified)	x	x	50*	x	-1	x
COc1ccc(Cn2c(-c3ccco3)nc3oc4cc(OC)ccc4c(=O)c3c2=O)cc1	x	x	38*	x	-2	x
C[C@H]1CN([C@@H](C)CO)C(=O)c2c(c3ccccc3n2C)-c2ccccc2CO[C@H]1CN(C)CC1CC1	2	3	x	5	x	-7
CC(C)CC#Cc1ccc([C@H]2[C@@H](CO)N3C(=O)CN(C(=O)NC4CCCC4)C[C@H]23)cc1	-28	0	x	1	x	0
O=C1CCCC/C=C\C[C@H](CC(=O)N(CCO)Cc2ccccc2)C(=O)N[C@@H](Cc2ccccc2)CO1	-11	17	-2	x	-1	-1
COc1ccccc1S(=O)(=O)N[C@@H]1CC[C@H](CCNC(=O)C2CCOCC2)O[C@H]1CO	7	u	x	0	x	-1
CCCC#Cc1ccc([C@H]2[C@H]3CN(C(=O)Cc4cccnc4)CC(=O)N3[C@H]2CO)cc1	22	3	x	22*	x	2
Cc1c(C(=O)N(Cc2ccccc2)C2CCS(=O)(=O)C2)oc2ccccc12 (stereo unspecified)	3	-7	x	16*	-1	6
CCOc1ccc(NC(=S)N(CCc2ccncc2)C(C)C)cc1	0	12	2	-1	1	-1
Cc1oc(-c2ccccc2Cl)nc1CSCC(=O)O	186*	-10	-6	-3	-2	2
Cc1ccccc1-n1nc2c(c1NC(=O)c1cc3ccccc3oc1=O)CS(=O)C2 (stereo unspecified)	x	x	97*	x	x	x
O=C(C[C@@H]1C=C[C@H](NC(=O)NC2CCCCC2)[C@@H](CO)O1)NCc1ccc(F)cc1	-1	3	x	1	x	-1
C[C@@H]1CN([C@@H](C)CO)C(=O)c2cc(NC(=O)CCC(F)(F)F)ccc2O[C@@H](C)CCCCO[C@H]1CN(C)Cc1ccc(Cl)c(Cl)c1	52	4	x	10	x	-1
COc1cccc(-c2cn(CC[C@@H]3CC[C@@H](NS(=O)(=O)Cc4ccccc4)[C@@H](CO)O3)nn2)c1	8	-1	x	-1	x	-1
